# According to PubChem BioAssay:
# This is one part of the list. Activity calls are given as the source filed them. Unless noted, no rule for the calls is given here.
# Test system: not listed separately
# Test: Brca1-Bard1 BiLC signal decrease – luminescence, single concentration, counter-screen for Mdm2/MdmX interaction inhibitor project, confirmation (AID 504668)
# Settings: Brca1/Bard1 bimolecular luciferase complementation counterscreen, at 8 µM, stronger effect = higher value
row,SMILES,inhibition
1,C[C@]12CC[C@H](O)C[C@H]1CC[C@@H]1[C@@H]2C[C@@H](O)[C@]2(C)[C@@H](C3=CC(=O)OC3)CC[C@]12O,34% (active)
2,O=C(CSC1c2ccccc2-c2ccccc21)N/N=C/c1ccccc1O,27.7% (active)
3,C[C@@H]1O[C@@H](O[C@H]2C[C@@H](O)[C@]3(CO)[C@H]4[C@H](O)C[C@]5(C)[C@@H](C6COC(=O)C6)CC[C@]5(O)[C@@H]4CC[C@]3(O)C2)[C@H](O)[C@H](O)[C@H]1O (stereo not given in full),26.8% (active)
4,C[C@]12CC[C@H]3[C@@H](CC[C@]4(O)C[C@@H](O)CC[C@]34C=O)[C@@]1(O)CC[C@@H]2C1=CC(=O)OC1,28% (active)
5,Brc1ccc(-[n+]2c(-c3ccccc3)cc(-c3ccccc3)cc2-c2ccccc2)cc1,24.1% (active)
6,CCOC(=O)c1cccc(-[n+]2c(-c3ccccc3)cc(-c3ccccc3)cc2-c2ccccc2)c1,33.2% (active)
7,Cn1c(NN=O)nc2ccccc21,35.8% (active)
8,NC(N)=N/N=C/c1ccc(N(c2ccccc2)c2ccccc2)cc1,29.9% (active)

# Target: Carboxy-terminal domain RNA polymerase II polypeptide A small phosphatase 1 (Homo sapiens) (UniProt Q9GZU7)
# Test: SCP1 melting temperature change from compounds – biophysical, differential scanning fluorimetry, orthogonal assay for Scp-1 inhibitor project, confirmation (AID 540329;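 active = substances whose mean melting-temperature shift, as a percentage of the reference inhibitor's shift, reaches about 5.3%, limit read from the data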;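 also: 0% = Tm of DMSO wells and 100% = Tm with sodium orthovanadate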)
# Settings: Recombinant SCP1, Sypro Orange thermal shift Tm; at 40 µM; stronger effect = higher value
# Method in brief: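 Assay system: human Scp-1 phosphatase catalytic domain, residues 76-261; input: 10 µM Scp-1 stock; medium: Tris acetate pH 5.5 buffer; dosing: one dose per compound, 10 mM stock; schedule: 20-95 °C thermal ramp; measured by: protein melting followed by Sypro Orange dye fluorescence; read-out basis: melting temperature shift relative to vanadate; control set: vanadate reference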
# Carboxy-terminal domain RNA polymerase II polypeptide A small phosphatase 1 (Homo sapiens), sequence (Q9GZU7 76-261 limits assumed): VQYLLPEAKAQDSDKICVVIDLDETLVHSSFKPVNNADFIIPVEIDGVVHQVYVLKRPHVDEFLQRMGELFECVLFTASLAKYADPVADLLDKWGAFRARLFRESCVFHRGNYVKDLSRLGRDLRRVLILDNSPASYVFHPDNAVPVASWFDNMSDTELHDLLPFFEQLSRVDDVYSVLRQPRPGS
row,SMILES,thermal shift relative to vanadate control
1,COc1ccccc1N=C1SCCCN1C,-0.51% (inactive)
2,O=C(O)CCn1cc(C=C2C(=O)NC(=S)NC2=O)c(-c2cccc(Br)c2)n1,-19.9% (inactive)
3,O=c1[nH]c(=O)n(CCc2ccc(F)cc2)c(O)c1/C=N/N1CCCCC1,-3.71% (inactive)

# Target: PEG-3 (UniProt Q6IN02)
# Test: inhibition of PEG-3 promoter-driven reporter – cell-based, HeLa, luciferase, CREF/GAPDH counter-screen panel, dose response (AID 624167)
# Settings: HeLa PEG-Prom luciferase reporter, overnight, CREF/GAPDH counter-screens; run 1, dose range 1, at 100 µM (top of the series)
# PEG-3, sequence (Q6IN02 whole entry, looked up): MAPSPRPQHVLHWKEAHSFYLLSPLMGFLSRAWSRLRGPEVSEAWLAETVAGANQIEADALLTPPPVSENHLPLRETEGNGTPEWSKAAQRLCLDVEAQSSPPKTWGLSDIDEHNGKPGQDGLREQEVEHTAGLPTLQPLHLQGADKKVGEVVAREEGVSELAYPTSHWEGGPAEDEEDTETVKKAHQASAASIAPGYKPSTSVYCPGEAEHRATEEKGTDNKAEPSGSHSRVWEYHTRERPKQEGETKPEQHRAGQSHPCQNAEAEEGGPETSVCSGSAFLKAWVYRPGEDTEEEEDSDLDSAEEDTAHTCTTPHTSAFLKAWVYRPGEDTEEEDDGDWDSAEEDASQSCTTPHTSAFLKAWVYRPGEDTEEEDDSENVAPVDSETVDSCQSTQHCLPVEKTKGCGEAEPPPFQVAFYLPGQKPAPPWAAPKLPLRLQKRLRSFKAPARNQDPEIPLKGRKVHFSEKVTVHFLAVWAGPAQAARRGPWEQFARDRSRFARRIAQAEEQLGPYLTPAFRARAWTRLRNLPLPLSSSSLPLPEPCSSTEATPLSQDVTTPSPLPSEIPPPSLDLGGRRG
row,SMILES,inhibition
1,COc1ccc(-n2nnnc2C(C2CC2)N2CCC(n3c(=O)[nH]c4ccccc43)CC2)cc1 (stereo not given),93.8%
2,O=C1NC2C(=CC(O)C(O)C2O)c2cc3c(c(O)c21)OCO3 (stereo not given),99.4%
3,O=C1NC(=O)N(Cc2ccco2)C(=O)/C1=C/C=C/c1ccco1,102%
4,Cc1cccc(C)c1-n1nnnc1C(c1ccccc1OC(F)(F)F)N1CCC(n2c(=O)[nH]c3ccccc32)CC1 (stereo not given),49.4%
5,O=[N+]([O-])c1ccc(NC2CCN(Cc3ccccc3)CC2)c2ccncc12,102%
6,O=[N+]([O-])c1cc(F)c(N2CCCCCC2)cc1N1CCNCC1,99.4%
7,O=Cc1cn(Cc2ccc(Br)cc2)c2ccccc12,41.6%
8,CC1=CC(O)C(O)C2(C)C1CC1OC(=O)C(O)C3C(C)C(O)C4(O)OCC13C42 (stereo not given),95.8%
9,O=c1c2ccccc2nc(CSc2ncnc3nc[nH]c23)n1-c1ccc(Cl)c(Cl)c1,-43.1%
10,O=C1NC(=S)NC(=O)C1=Cc1cccn1-c1ccc(O)cc1,100%
11,O=C(CSC1c2ccccc2-c2ccccc21)N/N=C/c1ccccc1O,79.8%
12,O=C1NC(=O)N(Cc2ccc(F)cc2)C(=O)/C1=C\C=C\c1ccco1,98.2%
13,O=Cc1cn(Cc2cccc(F)c2)c2ccccc12,50.1%
14,CC(C)(C)n1nnnc1C(CCc1ccccc1)N1CCC(n2c(=O)[nH]c3ccccc32)CC1 (stereo not given),86.4%
15,COc1ccc(C(c2nnnn2-c2c(C)cccc2C)N2CCC(n3c(=O)[nH]c4ccccc43)CC2)cc1 (stereo not given),63.7%
16,Cc1ccc(S(=O)(=O)c2nc(-c3ccccc3Cl)oc2N(C)C2CCN(C)CC2)cc1,99.3%
17,c1ccc(-c2cc(-c3ccccc3)[n+](-c3ccccc3)c(-c3ccccc3)c2)cc1,98.2%
18,CC[n+]1c(-c2ccccc2)c2cc(N)ccc2c2ccc(N)cc21,102%
19,CC1(C)Cc2c(C#N)c(N3CCNCC3)nc(-c3ccco3)c2CS1,101%
20,Cn1cccc1/C=C1/C(=O)NC(=S)N(Cc2ccc(F)cc2)C1=O,101%
21,O=Cc1cn(Cc2ccc(F)cc2)c2ccccc12,26.6%
22,COc1ccc(CNCCc2c(C)[nH]c3ccc(OC(F)(F)F)cc23)c(OC)c1,102%

# Target: PEG-3 (UniProt Q6IN02)
# Test: as above
# Settings: HeLa PEG-Prom luciferase reporter, overnight, CREF/GAPDH counter-screens; run 2, dose range 1, at 100 µM (top of the series)
row,SMILES,inhibition
1,COc1ccc(-n2nnnc2C(C2CC2)N2CCC(n3c(=O)[nH]c4ccccc43)CC2)cc1 (stereo not given),95.7%
2,O=C1NC2C(=CC(O)C(O)C2O)c2cc3c(c(O)c21)OCO3 (stereo not given),94.9%
3,O=C1NC(=O)N(Cc2ccco2)C(=O)/C1=C/C=C/c1ccco1,102%
4,Cc1cccc(C)c1-n1nnnc1C(c1ccccc1OC(F)(F)F)N1CCC(n2c(=O)[nH]c3ccccc32)CC1 (stereo not given),42%
5,O=[N+]([O-])c1ccc(NC2CCN(Cc3ccccc3)CC2)c2ccncc12,99%
6,O=[N+]([O-])c1cc(F)c(N2CCCCCC2)cc1N1CCNCC1,101%
7,O=Cc1cn(Cc2ccc(Br)cc2)c2ccccc12,72.9%
8,CC1=CC(O)C(O)C2(C)C1CC1OC(=O)C(O)C3C(C)C(O)C4(O)OCC13C42 (stereo not given),93.3%
9,O=c1c2ccccc2nc(CSc2ncnc3nc[nH]c23)n1-c1ccc(Cl)c(Cl)c1,33.8%
10,O=C1NC(=S)NC(=O)C1=Cc1cccn1-c1ccc(O)cc1,101%
11,O=C(CSC1c2ccccc2-c2ccccc21)N/N=C/c1ccccc1O,66.1%
12,O=C1NC(=O)N(Cc2ccc(F)cc2)C(=O)/C1=C\C=C\c1ccco1,99.4%
13,O=Cc1cn(Cc2cccc(F)c2)c2ccccc12,75.9%
14,CC(C)(C)n1nnnc1C(CCc1ccccc1)N1CCC(n2c(=O)[nH]c3ccccc32)CC1 (stereo not given),92.6%
15,COc1ccc(C(c2nnnn2-c2c(C)cccc2C)N2CCC(n3c(=O)[nH]c4ccccc43)CC2)cc1 (stereo not given),63.1%
16,Cc1ccc(S(=O)(=O)c2nc(-c3ccccc3Cl)oc2N(C)C2CCN(C)CC2)cc1,101%
17,c1ccc(-c2cc(-c3ccccc3)[n+](-c3ccccc3)c(-c3ccccc3)c2)cc1,99.1%
18,CC[n+]1c(-c2ccccc2)c2cc(N)ccc2c2ccc(N)cc21,102%
19,CC1(C)Cc2c(C#N)c(N3CCNCC3)nc(-c3ccco3)c2CS1,101%
20,Cn1cccc1/C=C1/C(=O)NC(=S)N(Cc2ccc(F)cc2)C1=O,100%
21,O=Cc1cn(Cc2ccc(F)cc2)c2ccccc12,60.7%
22,COc1ccc(CNCCc2c(C)[nH]c3ccc(OC(F)(F)F)cc23)c(OC)c1,101%
